Measurements: ChEMBL document CHEMBL1145748, “Nonpeptide alphavbeta3 antagonists. 8. In vitro and in vivo evaluation of a potent alphavbeta3 antagonist for the prevention and treatment of osteoporosis” (J Med Chem, 2003)

Experiments:
[1] = Half life of compound was determined in dog; assay type: ADME, organism-based, Canis lupus familiaris; details: in vivo
Summary of the method: (§1)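 Dogs given 0.2 mpk iv and 1 mpk po, in water; bioavailability, clearance and half-life taken from the plasma PK profile.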

[2] = Bioavailability in dog; assay type: ADME, organism-based, Canis lupus familiaris; details: in vivo; summary of the method: as §1
[3] = Percent binding of compound towards human plasma protein was determined; assay type: ADME, cell-free
Summary of the method: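 Human plasma, diluted, with ultrafiltration in pH 7.4 buffer at room temperature. Solutions analyzed by HPLC; high-throughput format.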

[4] = Plasma clearance in dog was determined; assay type: ADME, organism-based, Canis lupus familiaris; summary of the method: as §1
[5] = Partition coefficient (logP); assay type: physicochemical; details: octanol/water
Summary of the method: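 Partitioning between octanol and pH 7.4 buffer.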

Integrin alpha-V/beta-3 = Integrin alpha-V/beta-3 (Homo sapiens, UniProt P05106+P06756); experiment: Inhibition of alphaV-beta3 integrin binding; assay type: protein-complex assay
Integrin alpha-V/beta-3, sequence (P05106 27-788 limits assumed): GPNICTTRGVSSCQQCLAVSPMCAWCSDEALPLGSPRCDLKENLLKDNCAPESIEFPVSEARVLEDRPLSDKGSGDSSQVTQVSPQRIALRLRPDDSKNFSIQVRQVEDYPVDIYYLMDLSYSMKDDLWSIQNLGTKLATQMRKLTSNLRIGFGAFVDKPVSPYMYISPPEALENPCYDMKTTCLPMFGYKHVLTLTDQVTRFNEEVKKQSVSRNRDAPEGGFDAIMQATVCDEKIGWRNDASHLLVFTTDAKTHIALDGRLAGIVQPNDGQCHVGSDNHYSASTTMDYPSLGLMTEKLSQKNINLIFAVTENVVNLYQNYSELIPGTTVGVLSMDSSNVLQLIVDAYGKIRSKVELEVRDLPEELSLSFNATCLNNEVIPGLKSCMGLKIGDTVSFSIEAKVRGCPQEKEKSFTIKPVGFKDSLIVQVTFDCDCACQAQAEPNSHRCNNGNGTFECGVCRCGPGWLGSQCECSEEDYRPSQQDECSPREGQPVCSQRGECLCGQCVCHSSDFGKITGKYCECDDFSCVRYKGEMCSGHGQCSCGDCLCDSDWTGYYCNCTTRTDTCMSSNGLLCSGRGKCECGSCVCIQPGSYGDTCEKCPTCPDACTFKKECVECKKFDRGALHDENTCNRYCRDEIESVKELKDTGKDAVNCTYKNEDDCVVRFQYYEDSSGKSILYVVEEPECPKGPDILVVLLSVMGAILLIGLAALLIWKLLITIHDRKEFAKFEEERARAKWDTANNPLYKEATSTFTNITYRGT
Integrin alpha-V/beta-3, sequence (P06756 31-889 limits assumed): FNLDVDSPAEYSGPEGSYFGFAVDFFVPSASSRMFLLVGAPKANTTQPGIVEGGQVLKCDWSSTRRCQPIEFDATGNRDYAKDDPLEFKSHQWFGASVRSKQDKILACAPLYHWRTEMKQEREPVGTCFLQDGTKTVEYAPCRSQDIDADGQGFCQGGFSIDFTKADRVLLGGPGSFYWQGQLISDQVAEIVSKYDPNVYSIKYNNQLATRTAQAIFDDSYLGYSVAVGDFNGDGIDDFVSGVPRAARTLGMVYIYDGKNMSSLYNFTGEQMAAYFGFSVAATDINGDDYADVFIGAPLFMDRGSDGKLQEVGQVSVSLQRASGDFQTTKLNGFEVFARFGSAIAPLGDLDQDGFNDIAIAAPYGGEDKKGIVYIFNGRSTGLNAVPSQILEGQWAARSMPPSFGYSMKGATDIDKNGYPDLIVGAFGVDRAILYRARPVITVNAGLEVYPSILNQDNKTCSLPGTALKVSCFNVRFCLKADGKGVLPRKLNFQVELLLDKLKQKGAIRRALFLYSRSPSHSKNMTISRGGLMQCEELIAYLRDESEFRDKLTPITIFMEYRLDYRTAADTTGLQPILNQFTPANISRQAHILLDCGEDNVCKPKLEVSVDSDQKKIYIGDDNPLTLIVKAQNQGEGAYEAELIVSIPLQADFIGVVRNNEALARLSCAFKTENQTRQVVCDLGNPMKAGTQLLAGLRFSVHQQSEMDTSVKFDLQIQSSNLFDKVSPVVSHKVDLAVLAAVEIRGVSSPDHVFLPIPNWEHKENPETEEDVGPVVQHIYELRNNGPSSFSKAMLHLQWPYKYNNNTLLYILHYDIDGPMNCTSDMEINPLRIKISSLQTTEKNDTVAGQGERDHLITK
Integrin alpha-V/beta-3, sequence (P06756 891-1048 limits assumed): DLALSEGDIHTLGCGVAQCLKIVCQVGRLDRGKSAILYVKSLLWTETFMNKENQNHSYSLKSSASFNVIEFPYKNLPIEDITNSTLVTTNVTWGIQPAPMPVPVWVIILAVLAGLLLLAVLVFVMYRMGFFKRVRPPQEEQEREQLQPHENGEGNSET
Summary of the method: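 Scintillation-proximity assay. Displacement of a 125I-labelled iodobenzenesulfonylamino naphthyridine propionic acid radioligand from purified recombinant human αvβ3 is measured.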

[6] = Half life of compound was determined in rhesus monkey; assay type: ADME; details: cercopithecidae, in vivo
[7] = Bioavailability of compound was determined in rhesus monkey; assay type: ADME, organism-based, Macaca mulatta; details: in vivo
[8] = Half life of compound was determined in rat; assay type: ADME, organism-based; details: in vivo
[9] = Plasma clearance in rhesus monkey was determined; assay type: ADME, organism-based; details: cercopithecidae
[10] = Plasma clearance in rat was determined; assay type: ADME, organism-based
[11] = Bioavailability in rat; assay type: ADME, organism-based; details: in vivo
Rattus norvegicus [12] = species: Rattus norvegicus; experiment: Inhibitory effect of 10 mpk compound b.i.d. for 28 days was determined by bone mineral density in ovariectomized female rat; assay type: functional
Summary of the method: (§2)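 Female rats ovariectomized and, within 24 h, dosed orally b.i.d. for 28 days (n = 10/group), with sham and OVX-vehicle groups. BMD measured by DXA at the distal femoral metaphysis and central femur. Result expressed as DFM:central BMD ratio (mean ± SEM).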

Rattus norvegicus [13] = species: Rattus norvegicus; experiment: Inhibitory effect of 30 mpk compound b.i.d. for 28 days was determined by bone mineral density in ovariectomized female rat; assay type: functional; summary of the method: as §2
Rattus norvegicus [14] = species: Rattus norvegicus; experiment: distal femoral metaphysis bone mineral density in young male rat after constant infusion of compound was determined; assay type: functional
Summary of the method: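 Growing male Sprague–Dawley rats (160 g) treated 10 days. Compound at 60 mg/mL in water with <1 equiv 1 N HCl, given by implanted subcutaneous osmotic minipump to a steady-state concentration of 800 nM (n = 15). PK checked in 3 parallel rats. Alendronate control 0.005 mpk sc qd. Right femur excised, stored in 70% ethanol, DFM BMD by DXA.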

[15] = Selectivity for alphaV-beta3 over alphaV-beta5 integrins; design: species or system Homo sapiens
Summary of the method: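 αvβ3 binding is measured by SPA displacement of a 125I-iodobenzenesulfonylamino radioligand from purified recombinant human αvβ3. The αvβ5 counterscreen uses the same radioligand displaced from purified recombinant αvβ5 in a similar SPA.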

SMILES | half-life [1] [min] | bioavailability [2] [%] | Plasma protein binding [3] [%] | clearance [4] [mL/min/kg] | logP [5] | IC50 (Integrin alpha-V/beta-3) [nM] | other results
COc1ccc([C@H](CC(=O)O)N2CCN(CCCc3ccc4c(n3)NC(=O)CC4)C2=O)cn1 |  |  |  |  |  | 141 | 
COc1ccc([C@H](CC(=O)O)N2CCN(CCCc3ccc4c(n3)NC(O)CC4)C2=O)cn1 (some centres not stated) |  |  |  |  |  | 0.4 | 
COc1ccc([C@H](CC(=O)O)N2CCN(CCC(=O)c3ccc4c(n3)NCCC4)C2=O)cn1 |  |  |  |  |  | 3 | 

Stronger by IC50 (Integrin alpha-V/beta-3), values ahead:

half-life [1] [min] | bioavailability [2] [%] | Plasma protein binding [3] [%] | clearance [4] [mL/min/kg] | logP [5] | IC50 (Integrin alpha-V/beta-3) [nM] | SMILES | other results
156 | 94 | 95 | 5.1 | 0.82 | 0.35 | COc1ccc([C@H](CC(=O)O)N2CCN(CCCc3ccc4c(n3)NCCC4)C2=O)cc1F | 
54 | 10 | 61 | 70 | -0.55 | 0.25 | O=C(O)C[C@@H](c1cccnc1)N1CCN(CCCc2ccc3c(n2)NCCC3)C1=O | 
162 | 75 | 98 | 4.1 | 0.8 | 0.1 | O=C(O)C[C@@H](c1ccc2c(c1)OCC2)N1CCN(CCCc2ccc3c(n2)NCCC3)C1=O | 
210 | 64 | 88 | 6.4 | 0.21 | 0.08 | COc1ccc([C@H](CC(=O)O)N2CCN(CCCc3ccc4c(n3)NCCC4)C2=O)cn1 | half-life [6]: 120 min; bioavailability [7]: 74%; half-life [8]: 180 min; clearance [9]: 9 mL/min/kg; clearance [10]: 47 mL/min/kg; bioavailability [11]: 26%; DFM:central BMD ratio (Rattus norvegicus [12]): 0.908; DFM:central BMD ratio (Rattus norvegicus [13]): 0.951; BMD (Rattus norvegicus [14]): 142.2 mg cm**-2; IC50 [15]: 10 nM
